Consider one compound from ChEMBL document CHEMBL4376883, “Discovery and Optimization of Small Molecules Targeting the Protein-Protein Interaction of Heat Shock Protein 90 (Hsp90) and Cell Division Cycle 37 as Orally Active Inhibitors for the Treatment of Colorectal Cancer” (J Med Chem, 2020).

A short description of data set [1]: Cmax in tumor of human HCT116 cells xenografted BALB/c mouse at 80 mg/kg, po administered as single dose by LC-MS/MS analysis. It counts as ADME, organism-based, Neoplasm. Also on record: dose 80 mg/kg, route oral. An outline of the steps: (§1)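 Tumour-bearing mice (n = 6 per group) given one oral dose of 80 mg/kg. Blood and tumour collected into heparinized tubes at 0, 0.25, 0.5, 1, 2, 4, 8, 12 and 24 h. Plasma obtained by centrifugation at 3000 rpm for 10 min. Samples stored at -80 °C and quantified by LC-MS/MS.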

The nature of data set [2]: Stability of the compound in mouse plasma assessed as parent compound remaining at 1 uM measured after 60 mins by LC-MS/MS analysis. It counts as ADME, cell-free. The conditions noted are these: read-out: Stability. Put shortly: (§2)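 Compound diluted from 10 mM DMSO stock to 1 μM in mouse or human plasma and held at 37 °C in a water bath. Reactions were stopped with acetonitrile at 0, 10, 30, 60 and 90 min. Parent compound was quantified by LC-MS/MS as % remaining.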

The nature of data set [3]: Permeability of the compound at pH 7.4 by PAMPA. The conditions noted are these: read-out: permeability. It counts as ADME. An outline of the steps:
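Permeability coefficient (Pe) was measured at pH 7.4 by double-sink PAMPA.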
On the technique in general: The PAMPA barrier holds no transporters, so it reflects passive diffusion.

Data set [4] in a line: Tmax in tumor of human HCT116 cells xenografted BALB/c mouse at 80 mg/kg, po administered as single dose by LC-MS/MS analysis. It counts as ADME, organism-based, Neoplasm. An outline of the steps: (§3)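 HCT116-xenografted mice (n = 6 per group) received a single oral 80 mg/kg dose. Blood and tumor were sampled at 0 to 24 h. Plasma was obtained by centrifugation at 3000 rpm for 10 min. Samples were stored at −80 °C and quantified by LC-MS/MS.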
A general note: A xenograft is tissue or cells of one species grown in another, often human tumour cells in immunodeficient mice.

Data set [5] can be described thus: MRT in tumor of human HCT116 cells xenografted BALB/c mouse at 80 mg/kg administered as single dose by LC-MS/MS analysis. It is filed as ADME, organism-based, Neoplasm. An outline of the steps:
as §3

Data set [6] concerns HCT-116. Description: Antiproliferative activity against human HCT116 cells measured after 72 hrs by CCK8 assay. It is filed as functional, cell-based. The settings on record: HCT-116, 72 h. Put shortly: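 Cells grown in RPMI 1640 with 10% FBS at 37 °C, 5% CO2; STR-authenticated and mycoplasma-checked. Seeded at 3000-5000 cells/well and left 24 h. Serial compound dilutions added for 72 h, with matched DMSO as control. Viability read by CCK8 kit using the standard protocol. IC50 values derived from at least three parallel experiments.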
Background: Tetrazolium dyes change colour on reduction, which living cells bring about.

Data set [7] can be described thus: Clearance in human liver microsomes at 10 uM preincubated for 5 mins followed by NADPH addition by LC-MS/MS analysis. It counts as ADME, Microsome. The settings on record: read-out: CLH. An outline of the steps:
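Compound at 10 µM preincubated 5 min at 37 °C with human or mouse liver microsomes (0.5 mg/mL) in 100 mM phosphate, pH 7.4. Reaction started with 1 mM NADPH, stopped with cold acetonitrile, centrifuged and analysed by LC-MS/MS.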

A short description of data set [8]: Apparent volume of distribution during terminal phase in plasma of human HCT116 cells xenografted BALB/c mouse at 80 mg/kg, po administered as single dose by LC-MS/MS analysis. It counts as ADME, organism-based. The settings on record: read-out: Vz/F. Put shortly: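 Xenograft mice (n = 6 per group) received a single 80 mg/kg oral dose. Plasma and tumour were sampled over 0–24 h into heparinized tubes and analysed by LC-MS/MS.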

The nature of data set [9]: Stability of the compound in mouse plasma assessed as parent compound remaining at 1 uM measured after 90 mins by LC-MS/MS analysis. The conditions noted are these: read-out: Stability. It is filed as ADME, cell-free. An outline of the steps:
as §2

The nature of data set [10]: AUC (0 to t) in tumor of human HCT116 cells xenografted BALB/c mouse at 80 mg/kg, po administered as single dose by LC-MS/MS analysis. It counts as ADME, organism-based, Neoplasm. An outline of the steps:
as §1

`Cc1cc(C)c(S(=O)(=O)N(CC(=O)O)c2ccc(Nc3ccnc(N4CCNCC4)n3)cc2)c(C)c1`: the Cmax in [1] was found to be 50 µg/mL. In addition, the remaining at 1 h, 1 µM in [2] was determined as 101%. In [3], the Papp was 1040 nm/s. Further, in data set [4], the time of peak concentration (Tmax) was found to be 1 h. Besides, the MRT in data set [5] was determined as 6.02 h. For the same compound, the IC50 in [6] turned out to be 1.73 µM. In addition, the microsomal CLint at 10 µM in [7] was 8.97 µL/min/mg. The Vd/F in data set [8] came to 0.392 L/kg. Also, the remaining at 1.5 h, 1 µM in data set [9] is 105%. In data set [10], this compound yielded an AUC(0-t) of 132 µg·h/mL.

The Cmax is the peak of the concentration-time curve. Broadly, the Tmax is the time at which the peak concentration occurs. Broadly, the MRT is a mean duration of stay, worked out from the concentration-time curve. One may read the IC50 as the concentration that gives 50% inhibition. Read a high IC50 as weaker potency in that assay. The term AUC(0-t) denotes the area under the concentration-time curve up to a stated or last time point.
